What all share (assay type): functional
For assay [1], the system named is Mycobacterium tuberculosis. Briefly: Selectivity ratio of MIC for Mycobacterium tuberculosis H37Rv harboring ATP synthase subunit-a K179N mutant supplemented with 4 fold MIC of 3-(4-Morpholinophenyl)-4-((pyridin-2-ylmethyl)amino)cyclobut-3-ene-1,2-dione to MIC for Mycobacterium tuberculosis H37Rv.
Assay [2] relates to Mycobacterium tuberculosis. Description: Selectivity ratio of MIC for Mycobacterium tuberculosis H37Rv harboring ATP synthase subunit-c D28N mutant supplemented with 8 fold MIC of 3-(4-Morpholinophenyl)-4-((pyridin-2-ylmethyl)amino)cyclobut-3-ene-1,2-dione to MIC for Mycobacterium tuberculosis H37Rv.
Assay [3] concerns Mycobacterium tuberculosis. Description: Antimycobacterial activity against Mycobacterium tuberculosis H37Rv harboring ATP synthase subunit a K179N mutant supplemented with 8 fold MIC of 3-(4-Morpholinophenyl)-4-((pyridin-2-ylmethyl)amino)cyclobut-3-ene-1,2-dione. A digest of the protocol: (§1)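 Spontaneous resistant mutants were selected by plating M. tuberculosis on 7H10 agar containing the squaramide at 4- or 8-fold its MIC. MIC was then determined for the mutants, with MIC taken as the concentration giving 80% growth inhibition.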

Assay [4] relates to Mycobacterium tuberculosis. Description: Antimycobacterial activity against Mycobacterium tuberculosis H37Rv harboring ATP synthase subunit-a K179N mutant supplemented with 4 fold MIC of 3-(4-Morpholinophenyl)-4-((pyridin-2-ylmethyl)amino)cyclobut-3-ene-1,2-dione. In a few lines:
as §1

Assay [5] has as its system Mycobacterium tuberculosis. Briefly: Selectivity ratio of MIC for Mycobacterium tuberculosis H37Rv harboring ATP synthase subunit-c D28N mutant supplemented with 4 fold MIC of 3-(4-Morpholinophenyl)-4-((pyridin-2-ylmethyl)amino)cyclobut-3-ene-1,2-dione to MIC for Mycobacterium tuberculosis H37Rv.
Assay [6] relates to Mycobacterium tuberculosis. Briefly: Antimycobacterial activity against Mycobacterium tuberculosis H37Rv harboring ATP synthase subunit-c D28N mutant supplemented with 8 fold MIC of 3-(4-Morpholinophenyl)-4-((pyridin-2-ylmethyl)amino)cyclobut-3-ene-1,2-dione. In a few lines:
as §1

In assay [7] the test system is Mycobacterium tuberculosis. Briefly: Selectivity ratio of MIC for Mycobacterium tuberculosis H37Rv harboring ATP synthase subunit a K179N mutant supplemented with 8 fold MIC of 3-(4-Morpholinophenyl)-4-((pyridin-2-ylmethyl)amino)cyclobut-3-ene-1,2-dione to MIC for Mycobacterium tuberculosis H37Rv.
Assay [8] relates to Mycobacterium tuberculosis. Description: Antimycobacterial activity against Mycobacterium tuberculosis H37Rv harboring ATP synthase subunit-c D28N mutant supplemented with 4 fold MIC of 3-(4-Morpholinophenyl)-4-((pyridin-2-ylmethyl)amino)cyclobut-3-ene-1,2-dione. In a few lines:
as §1

As for `NNC(=O)c1ccncc1` [ISONIAZID], the Selectivity ratio result in assay [1], in assay [2], in assay [5] and in assay [7] was “<=4” throughout. In addition, the “MIC=>80” value in assay [3] was 0.02 to 0.03 µM; in assay [4], 0.03 µM; in assay [6], 0.03 µM; in assay [8], 0.02 µM.

As for `O=c1c(NCc2cnccn2)c(-c2ccc(N3CCOCC3)cc2)c1=O`, the Selectivity ratio in assay [1], in assay [2], in assay [5] and in assay [7] was over 8 in each case. The “MIC=>80” value in assay [3], in assay [4], in assay [6] and in assay [8] was over 100 µM throughout.

For `CO[C@H]1/C=C/O[C@@]2(C)Oc3c(C)c(O)c4c(O)c(c(/C=N/N5CCN(C)CC5)c(O)c4c3C2=O)NC(=O)/C(C)=C\C=C\[C@H](C)[C@H](O)[C@@H](C)[C@@H](O)[C@@H](C)[C@H](OC(C)=O)[C@@H]1C` [RIFAMPIN], the Selectivity ratio result in assay [1], in assay [2], in assay [5] and in assay [7] was “<=4” throughout. Further, the “MIC=>80” value in assay [3] was 0.004 to 0.008 µM; in assay [4], 0.008 µM; in assay [6], 0.016 µM; in assay [8] it was 0.008 µM.

Consider `O=c1c(NCc2ccccn2)c(-c2ccc(C(F)(F)F)cc2)c1=O`, for which the Selectivity ratio in assay [1], in assay [2], in assay [5] and in assay [7] was over 8 in each case. The “MIC=>80” value is “>=100 uM” in assay [3], over 100 µM in assay [4], 100 µM in assay [6] and over 100 µM in assay [8].

For the compound `O=c1c(NCc2ccccn2)c(-c2ccc(N3CCOCC3)cc2)c1=O`, the Selectivity ratio in assay [1], in assay [2], in assay [5] and in assay [7] was over 8 in each case. The “MIC=>80” value in assay [3] is over 100 µM; in assay [4] it was over 100 µM; in assay [6], 100 µM; in assay [8], over 100 µM.

These data come from ChEMBL document CHEMBL4052589, “Discovery of Imidazo[1,2-a]pyridine Ethers and Squaramides as Selective and Potent Inhibitors of Mycobacterial Adenosine Triphosphate (ATP) Synthesis” (J Med Chem, 2017).
